The values that follow come from ChEMBL document CHEMBL2086236, “Discovery of pyrrolo[3,2-c]quinoline-4-one derivatives as novel hedgehog signaling inhibitors” (Bioorg Med Chem, 2012).

One series has as its target Sonic hedgehog protein (Mus musculus, UniProt Q62226). Kind of series: Inhibition of recombinant mouse Shh expressed in […] assessed as inhibition of Gli1 expression after 48 hrs by luciferase reporter gene assay. Format: cell-based, NIH/3T3. In outline: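 NIH3T3 cells stably carrying a Gli-luciferase reporter (kept in DMEM/10% FBS, 500 µg/mL G418) were seeded on collagen-coated plates overnight. Compounds (final 0.03–1000 nM, n = 4 wells) were added with recombinant mouse Shh-N at final 1 µg/mL in 5.8% FBS, then incubated 48 h. Controls were 0.1% DMSO ± Shh-N (n = 10). Read-out was luciferase luminescence; IC50 is the mean of four measurements.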
A general note: Reporter assays use an easily measured gene product as a stand-in for the process of interest.

Series [1] can be described thus: Clearance in human hepatic microsomes by LC-MS/MS analysis. Format: ADME, Microsome. Conditions: liver microsomes, read-out: CLH; call rule not given here. In short, it runs like this: (§1)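 Liver microsomes (0.2 mg protein/mL) were incubated with 1 µmol/L test compound in 50 mmol/L potassium phosphate, pH 7.4. The reaction was started with an NADPH-generating system (MgCl₂, glucose-6-phosphate, β-NADP+, G6P dehydrogenase) added at 20% of the reaction volume. Clearance was reported in µL/min/mg.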

A short description of series [2]: Clearance in mouse hepatic microsomes by LC-MS/MS analysis. Format: ADME, Microsome. As to conditions: liver microsomes, read-out: CLH. In outline: as §1
In general terms: Microsomes from liver hold many membrane-bound enzymes, among them those of drug oxidation.

The target of series [3] is Voltage-gated inwardly rectifying potassium channel KCNH2 (Homo sapiens, UniProt Q12809). Briefly: inhibition of human ERG.
Sequence of Voltage-gated inwardly rectifying potassium channel KCNH2 (Q12809 whole entry): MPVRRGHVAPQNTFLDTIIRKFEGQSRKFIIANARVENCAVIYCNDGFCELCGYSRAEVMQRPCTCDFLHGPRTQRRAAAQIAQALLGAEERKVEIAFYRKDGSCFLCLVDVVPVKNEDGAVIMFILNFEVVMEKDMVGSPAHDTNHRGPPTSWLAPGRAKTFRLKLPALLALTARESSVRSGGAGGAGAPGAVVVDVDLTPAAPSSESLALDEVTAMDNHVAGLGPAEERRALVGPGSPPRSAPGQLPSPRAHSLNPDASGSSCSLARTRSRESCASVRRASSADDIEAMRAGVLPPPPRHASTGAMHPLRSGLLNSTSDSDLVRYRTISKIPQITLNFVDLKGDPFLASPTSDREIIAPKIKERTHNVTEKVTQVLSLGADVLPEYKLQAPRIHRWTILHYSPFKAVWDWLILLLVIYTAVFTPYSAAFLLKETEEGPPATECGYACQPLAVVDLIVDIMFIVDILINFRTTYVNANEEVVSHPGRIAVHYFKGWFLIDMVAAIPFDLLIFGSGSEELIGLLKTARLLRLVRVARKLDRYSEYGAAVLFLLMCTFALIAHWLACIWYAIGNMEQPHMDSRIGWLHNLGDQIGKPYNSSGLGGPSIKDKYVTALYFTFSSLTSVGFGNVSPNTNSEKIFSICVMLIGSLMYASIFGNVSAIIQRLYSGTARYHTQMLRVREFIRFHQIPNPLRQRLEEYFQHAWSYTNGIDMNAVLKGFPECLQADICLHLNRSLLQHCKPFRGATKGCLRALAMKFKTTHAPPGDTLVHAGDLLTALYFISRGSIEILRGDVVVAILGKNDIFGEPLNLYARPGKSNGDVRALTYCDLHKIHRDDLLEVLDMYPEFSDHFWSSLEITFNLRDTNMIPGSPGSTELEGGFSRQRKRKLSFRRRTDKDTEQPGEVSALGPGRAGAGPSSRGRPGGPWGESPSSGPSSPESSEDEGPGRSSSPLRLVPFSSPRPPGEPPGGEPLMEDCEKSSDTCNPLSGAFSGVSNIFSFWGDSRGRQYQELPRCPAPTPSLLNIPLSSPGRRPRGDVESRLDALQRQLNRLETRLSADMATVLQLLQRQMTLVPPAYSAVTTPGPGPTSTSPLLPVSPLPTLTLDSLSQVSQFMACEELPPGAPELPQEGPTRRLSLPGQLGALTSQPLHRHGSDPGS
Series [4] relates to Mus musculus. Kind of series: In vivo inhibition of Shh signalling in mouse xenografted with PAN-04 cells assessed as Gli1 expression at 25 mg/kg, po bid measured after 24 hrs post first dose relative to control; values are per cent of control. As to conditions: PAN-04, po.
Series [5] in a line: Binding affinity to human Smo expressed in 293T cells after 1 hr by fluorescence analysis. Format: cell-based. In outline:
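293T cells were transiently transfected overnight with HA-tagged human Smo, then plated at 6×10⁴ cells/well. Compounds (final 0.03–1000 nM) were incubated 1 h with 2 nM BODIPY-cyclopamine, n = 3 wells per concentration. Media or excess unlabelled cyclopamine set the 0%/100% inhibition controls (n = 5). Cell fluorescence was read by flow cytometry after Versene detachment.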

Series [6] relates to Mus musculus. Briefly: Toxicity against Ptch+/- p53-/- double-mutant mouse medulloblastoma allograft model assessed as body weight loss at 6.25 mg/kg, po bid for 2 weeks. Format: organism-based. Also on record: dose 6.25 mg/kg, route oral. Conditions: in vivo, 336 h. In short, it runs like this: (§2)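 Nude mice carrying subcutaneous Ptch+/- p53-/- medulloblastoma allografts (passaged in vivo) were dosed orally twice daily for 2 weeks, suspended in 0.5% methylcellulose, vs vehicle, once tumors reached an average of 150–250 mm³. Tumors were measured by caliper, with V = (a × b²)/2. T/C% = mean treated (Vend−Vstart)/control (Vend−Vstart) × 100. Body weight was followed. Points are mean SD of duplicates; 1-tailed Dunnett's test vs controls.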

A short description of series [7]: Antitumor activity against Ptch+/- p53-/- double-mutant mouse medulloblastoma allograft model assessed as tumor growth rate at 6.25 mg/kg, po bid for 2 weeks measured up to 21 days relative to control. The class given is functional, Medulloblastoma cell. In outline: as §2

SMILES strings stand for the structures.

Sequence of Sonic hedgehog protein (Q62226 25-198 limits assumed): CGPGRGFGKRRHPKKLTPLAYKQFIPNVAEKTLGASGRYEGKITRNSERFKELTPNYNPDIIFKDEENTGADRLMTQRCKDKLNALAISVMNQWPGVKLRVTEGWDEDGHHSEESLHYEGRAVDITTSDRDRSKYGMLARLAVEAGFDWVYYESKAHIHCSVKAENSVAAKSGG

Take `CCC(=O)Cn1c(=O)c2c(OC)c(C(=O)NC3CCN(CCO)CC3)n(C)c2c2ccccc21`: the IC50 on Sonic hedgehog protein is more than 100 nM. The microsomal CLint was 3 µL/min/mg in series [1] and less than 1 µL/min/mg in series [2].

Turning to `COc1c(C(=O)NCCN2CCCC2)sc2c1c(=O)n(CC(=O)c1ccccc1)c1ccccc21`, on Sonic hedgehog protein, the IC50 worked out at 5.1 nM.

Take `COc1c(C(=O)NCCN2CCCC2)oc2c1c(=O)n(CC(=O)c1ccccc1)c1ccccc21`: at Sonic hedgehog protein, the IC50 is more than 1000 nM.

Regarding `COc1c(C(=O)NCCN2CCCC2)n(C)c2c1c(=O)n(CC(=O)c1ccccc1)c1ccccc21`, the IC50 at Sonic hedgehog protein came to 2.9 nM. The microsomal CLint stood at 14 µL/min/mg in series [1] and 95 µL/min/mg in series [2].

Take `CCOc1c(C(=O)NCCN2CCCC2)n(C)c2c1c(=O)n(CC(=O)c1ccccc1)c1ccccc21`: the IC50 on Sonic hedgehog protein is 7 nM. The microsomal CLint in series [1] is 26 µL/min/mg; in series [2] it was 155 µL/min/mg.

Turning to `COc1c(C(=O)NCCN2CCCCC2)n(C)c2c1c(=O)n(CC(=O)c1ccccc1)c1ccccc21`, the IC50 on Sonic hedgehog protein turned out to be 9.6 nM. The microsomal CLint in series [1] turned out to be 30 µL/min/mg; in series [2], 192 µL/min/mg.

As to `COc1c(C(=O)NCCN2CCOCC2)n(C)c2c1c(=O)n(CC(=O)c1ccccc1)c1ccccc21`, the IC50 at Sonic hedgehog protein amounted to 22 nM. For the same compound, the microsomal CLint in series [1] was 73 µL/min/mg; in series [2], 237 µL/min/mg.

Take `COc1c(C(=O)NC2CCNCC2)n(C)c2c1c(=O)n(CC(=O)c1ccccc1)c1ccccc21`: at Sonic hedgehog protein, the IC50 was determined as 21 nM. Also, the microsomal CLint in series [1] was 2 µL/min/mg; in series [2], 10 µL/min/mg.

For the compound `COc1c(C(=O)NC2CCN(CCO)CC2)n(C)c2c1c(=O)n(CC(=O)c1ccccc1)c1ccccc21`, on Sonic hedgehog protein, the IC50 was found to be 6.6 nM. Moreover, the figures for the microsomal CLint in series [1] and in series [2] were 6 µL/min/mg and 9 µL/min/mg, respectively. Also, in series [3], the “inhibition (INH)” value is recorded as “Active”.

Turning to `COc1c(C(=O)NC2CCN(C(=O)CO)CC2)n(C)c2c1c(=O)n(CC(=O)c1ccccc1)c1ccccc21`, the IC50 at Sonic hedgehog protein stood at 4.6 nM; in series [5], 41 nM. Further, the microsomal CLint in series [1] was less than 1 µL/min/mg; in series [2], 11 µL/min/mg. Also, the level, % of control at 25 mg/kg with Mus musculus [4] turned out to be 5%. Also, in series [3], the “inhibition (INH)” value is given as “Not Active”. In addition, the Activity entry is on record as “Non-toxic” in the series on Mus musculus [6] and 3% in series [7].

Regarding `COc1c(C(=O)NC2CCN(CCO)CC2)n(C)c2c1c(=O)n(CCc1ccccc1)c1ccccc21`, at Sonic hedgehog protein, the IC50 amounted to 150 nM. The microsomal CLint is 72 µL/min/mg in series [1] and 48 µL/min/mg in series [2].

What is called IC50 is the concentration at which inhibition is half-maximal.
